Measured values published in ChEMBL document CHEMBL1255491, “Altered growth, pigmentation, and antimicrobial susceptibility properties of Staphylococcus aureus due to loss of the major cold shock gene cspB” (2010).
In brackets after ≈: the same amount, converted by molar mass.

Assays:
Format in all cases: functional
Staphylococcus aureus [1] = test: Antimicrobial activity against methicillin-resistant Staphylococcus aureus isolate COL by Etest
In short: (§1)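 MIC by Etest strip (daptomycin, gentamicin, teicoplanin, trimethoprim-sulfamethoxazole), following the manufacturer's protocol with changes. Inoculum came from cells grown in TSB at 37°C for at least 20 h.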

Staphylococcus aureus [2] = test: Antimicrobial activity against Staphylococcus aureus BD2 harboring wild-type cspB gene by Etest; in short: as §1
Staphylococcus aureus [3] = test: Antimicrobial activity against Staphylococcus aureus BD1 harboring aphA-3 insertion in cspB gene by Etest; in short: as §1
Staphylococcus aureus [4] = test: Ratio of MIC for methicillin-resistant Staphylococcus aureus COL grown at 15 degC and measured at 37 degC to MIC for methicillin-resistant Staphylococcus aureus COL grown at 15 degC and measured at 15 degC by Etest
Staphylococcus aureus [5] = test: Antimicrobial activity against methicillin-resistant Staphylococcus aureus COL grown at 15 degC and measured at 37 degC by Etest
In short: (§2)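 Strain COL was grown in TSB at 37°C to mid-log phase, split into equal halves, and kept 1 h at 37°C (control) or 15°C (cold shock). Etest strips for daptomycin, gentamicin or trimethoprim-sulfamethoxazole were then applied per the manufacturer.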

Staphylococcus aureus [6] = test: Antimicrobial activity against methicillin-resistant Staphylococcus aureus COL grown at 37 degC and measured at 37 degC by Etest; in short: as §2
Staphylococcus aureus [7] = test: Ratio of MIC for methicillin-resistant Staphylococcus aureus COL grown at 37 degC and measured at 37 degC to MIC for methicillin-resistant Staphylococcus aureus COL grown at 37 degC and measured at 15 degC by Etest
Staphylococcus aureus [8] = test: Antimicrobial activity against methicillin-resistant Staphylococcus aureus COL grown at 15 degC and measured at 15 degC by Etest
Staphylococcus aureus [9] = test: Antimicrobial activity against methicillin-resistant Staphylococcus aureus COL grown at 37 degC and measured at 15 degC by Etest; in short: as §2

Compound | MIC (Staphylococcus aureus [1]) | MIC (Staphylococcus aureus [2]) | MIC (Staphylococcus aureus [3]) | Ratio (Staphylococcus aureus [4]) | MIC (Staphylococcus aureus [5]) | MIC (Staphylococcus aureus [6]) | Ratio (Staphylococcus aureus [7]) | MIC (Staphylococcus aureus [8]) | MIC (Staphylococcus aureus [9])
CC(=O)N[C@@H]1[C@H](Oc2c3cc4cc2Oc2ccc(cc2Cl)[C@@H](O[C@@H]2O[C@@H](CO)[C@@H](O)[C@H](O)[C@@H]2NC(C)=O)[C@@H]2NC(=O)[C@H](NC(=O)[C@@H]4NC(=O)[C@H]4NC(=O)[C@@H](Cc5ccc(c(Cl)c5)O3)NC(=O)[C@H](N)c3ccc(O)c(c3)Oc3cc(O)cc4c3)c3ccc(O)c(c3)-c3c(O[C@H]4O[C@H](CO)[C@@H](O)[C@@H](O)[C@@H]4O)cc(O)cc3[C@@H](C(=O)O)NC2=O)O[C@@H](CO)[C@@H](O)[C@@H]1O | 3 µg/mL (≈ 1.7 µM) | 2 µg/mL (≈ 1.13 µM) | 0.75 µg/mL (≈ 0.424 µM) |  |  |  |  |  | 
CCCCCCCCCC(=O)N[C@@H](Cc1c[nH]c2ccccc12)C(=O)N[C@H](CC(N)=O)C(=O)N[C@@H](CC(=O)O)C(=O)N[C@@H]1C(=O)NCC(=O)N[C@@H](CCCN)C(=O)N[C@@H](CC(=O)O)C(=O)N[C@H](C)C(=O)N[C@@H](CC(=O)O)C(=O)NCC(=O)N[C@H](CO)C(=O)N[C@@H]([C@H](C)CC(=O)O)C(=O)N[C@@H](CC(=O)c2ccccc2N)C(=O)O[C@@H]1C | 1.5 µg/mL (≈ 0.926 µM) | 2 µg/mL (≈ 1.23 µM) | 0.064 µg/mL (≈ 0.0395 µM) | 2.4 | 1.5 µg/mL (≈ 0.926 µM) | 1.5 µg/mL (≈ 0.926 µM) | 4 | 0.63 µg/mL (≈ 0.389 µM) | 0.46 µg/mL (≈ 0.284 µM)
GENTAMICIN | 0.38 µg/mL | 0.38 µg/mL | 32 µg/mL |  | 0.38 µg/mL | 0.34 µg/mL |  | 0.29 µg/mL | 0.21 µg/mL
